The term viability denotes a read-out of living cells in per cent, often relative to untreated cells. The inhibition is the relative decrease from the control value, in per cent.

This note sets out measurements from PubChem BioAssay.

Calls of active or inactive are those of the source.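 The calls were made as follows, unless noted: active = viability loss from added drug above about 55%, and viability with drug at most 40%, in both replicates (limit read from the data, passing the limit was not always enough); inconclusive = both conditions met in only one replicate; inactive = neither replicate meets both conditions.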

Test [1] is described as follows: Her2 expression decrease, cell viability multiplex – SKBR3 breast tumor cells, AlphaScreen, ATP viability, primary screen (AID 461;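 active = Her2 level under about 52% in both replicate screens, with viability over 70% of control, limit read from the data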;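 as to Her2 level: lower value means less Her2 protein in the cells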;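 as to viability: percent of carrier control wells set as 100% viability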). To be noted: SKBR3 Her2 protein level, 18-24 h, measured here: SKBR3 viability, ATP luminescence, at 10 µM.
Test [2] concerns the target Receptor tyrosine-protein kinase erbB-2 (Homo sapiens) (UniProt P04626). The description is as above. The following applies: 18-24 h, at 10 µM, stronger effect = lower value.
Test [3] in a line: reduced viability of SK-BR-3 breast cancer cells – cell-based, 24 h, human, pilot screen (AID 572;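 active = viability at or below 10% of carrier control in both of two separate runs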;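 also: compound exposure lasted between 18 and 24 h rather than exactly 24 h; 100% = carrier-treated control wells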). The following applies: SK-BR-3 viability, CellTiter-Glo luminescence, at 10 µM, stronger effect = lower value.
Test [4] in a line: HUVEC growth inhibition – cell-based, human, primary screen (AID 575;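 active = viability at or below 30% in both replicate assays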;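 also: 100% = median of untreated cell wells with 0.1% DMSO on each plate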). To be noted: HUVEC proliferation, CellTiter-Glo luminescence, 72 h; at 10 µM; stronger effect = lower value. A digest of the protocol: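 System: primary human umbilical vein endothelial cells; Quantity: 1250 endothelial cells in each well; Buffer or medium: supplemented EBM, 2% fetal bovine serum; Doses: one dose, 10 µM final, 0.1% DMSO; Incubation: 72 h compound incubation; Technique: ATP-based CellTiter-Glo luminescent read; Evaluation: percent of median DMSO-control luminescence; Controls: vehicle and MePR control wells.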

Test [5] can be described thus: H69AR cell proliferation blockers – human, duplicate replicates, primary screen (AID 580;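 active = viability at or under a set limit in both replicates, limit being median viability minus 3 SD, cut at about 48% in these data, passing the limit was not always enough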;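 also: 100% = mean luminescence of untreated wells and 0% = no signal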). The following applies: H69AR lung tumor cells viability, ATP luminescence, 72 h; at 10 µM; stronger effect = lower value.
Test [6] can be described thus: MRP1 drug-resistance reversers in H69AR cells – cell-based, doxorubicin co-treatment, pilot screen (AID 601). The following applies: CellTiter-Glo, 72 h, at 10 µM; for differential viability (reversal): stronger effect = higher value.
Test [7] is described as follows: yeast transport mutant growth inhibition pilot in 384-well plates, post-Golgi transport modulator project (AID 636; in the data active = inhibition above about 31%). The following applies: absorbance 615 nm, about 18 h, stronger effect = higher value.
The nature of test [8]: growth suppression of yeast trafficking mutant, preliminary HTS, modulators of trafficking downstream of Golgi apparatus project, 1536-format plate, OD 615 nm (AID 637; in the data active = inhibition above about 30%). The following applies: yeast transport mutant growth, absorbance 615 nm, 18 h; stronger effect = higher value.
[9] abbreviates: H69AR cells + 2 uM doxorubicin, measured here: viability with 2 uM doxorubicin, stronger effect = lower value.
The mark [10] stands for this setting: H69AR cells, compound alone cytotoxicity.

Receptor tyrosine-protein kinase erbB-2 (Homo sapiens), sequence (P04626 whole entry, looked up): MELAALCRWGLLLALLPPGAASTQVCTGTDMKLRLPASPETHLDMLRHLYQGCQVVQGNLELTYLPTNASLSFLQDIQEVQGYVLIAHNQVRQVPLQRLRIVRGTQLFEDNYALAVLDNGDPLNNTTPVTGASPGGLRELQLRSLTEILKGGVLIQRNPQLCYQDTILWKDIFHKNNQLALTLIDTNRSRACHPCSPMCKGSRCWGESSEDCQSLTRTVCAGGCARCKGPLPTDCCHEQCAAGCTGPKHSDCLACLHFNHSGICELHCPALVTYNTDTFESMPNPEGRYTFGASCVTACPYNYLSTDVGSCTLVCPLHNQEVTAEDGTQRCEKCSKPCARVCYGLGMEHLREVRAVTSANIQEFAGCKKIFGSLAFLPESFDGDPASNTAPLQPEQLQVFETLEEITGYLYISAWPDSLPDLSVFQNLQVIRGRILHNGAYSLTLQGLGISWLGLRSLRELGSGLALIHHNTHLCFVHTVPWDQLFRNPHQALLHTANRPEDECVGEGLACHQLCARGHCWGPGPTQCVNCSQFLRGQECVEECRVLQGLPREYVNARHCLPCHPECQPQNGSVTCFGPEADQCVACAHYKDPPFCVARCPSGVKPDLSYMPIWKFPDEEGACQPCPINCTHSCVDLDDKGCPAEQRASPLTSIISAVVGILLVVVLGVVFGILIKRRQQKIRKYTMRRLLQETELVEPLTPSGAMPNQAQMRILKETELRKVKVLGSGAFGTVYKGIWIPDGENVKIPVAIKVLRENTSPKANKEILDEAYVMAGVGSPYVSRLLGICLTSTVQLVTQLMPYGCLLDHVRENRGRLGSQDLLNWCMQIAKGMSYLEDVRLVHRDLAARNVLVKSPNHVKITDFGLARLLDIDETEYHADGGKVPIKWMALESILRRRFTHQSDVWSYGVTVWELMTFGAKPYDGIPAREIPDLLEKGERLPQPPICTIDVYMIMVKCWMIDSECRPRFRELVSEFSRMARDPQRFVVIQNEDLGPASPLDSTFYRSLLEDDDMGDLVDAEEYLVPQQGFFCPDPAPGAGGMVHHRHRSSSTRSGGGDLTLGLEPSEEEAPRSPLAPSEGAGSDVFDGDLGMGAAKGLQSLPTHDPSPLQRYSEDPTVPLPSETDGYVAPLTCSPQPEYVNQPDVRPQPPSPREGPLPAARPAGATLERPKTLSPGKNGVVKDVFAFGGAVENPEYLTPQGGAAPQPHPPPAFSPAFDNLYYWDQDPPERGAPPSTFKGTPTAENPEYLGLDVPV

As to `CCN1CCCC1CN=Cc1c(O)n(-c2ccccc2)c(=O)c2ccccc12` (stereo not given), the viability is 82% in test [1]; 82% (inactive) in test [3]; 96.9% (inactive) in test [4]; 92.9% (inactive) in test [5]; 95% in test [6] (setting [9]); 92.9% in test [6] (setting [10]). Further, the Her2 level in test [2] was 106% (inactive). Further, the differential viability (reversal) in test [6] (H69AR cells + 2 uM doxorubicin) was -2.08% (inactive). Besides, the results for the inhibition in test [7] and in test [8] were -6.89% (inactive) and -2.54% (inactive), respectively.

In the case of `Cc1noc(COc2ccccc2OCC(O)CNC(C)(C)C)n1` (stereo not given), the viability was 101% in test [1]; 101% (inactive) in test [3]; 103% (inactive) in test [4]; 97% (inactive) in test [5]; 89.9% in test [6] (setting [9]); 97% in test [6] (setting [10]). For the same compound, in test [2], the Her2 level is 89% (inactive). Moreover, in test [6] (H69AR cells + 2 uM doxorubicin), the differential viability (reversal) is 7.13% (inactive). Further, the inhibition was -5.21% (inactive) in test [7] and -9.37% (inactive) in test [8].

For the compound `CCOc1cc(C2c3c(n[nH]c3C)C(=O)N2c2ccc(Br)cc2)ccc1O` (stereo not given), the viability in test [1] is 102%; in test [3] it was 102% (inactive); in test [4], 53.1% (inactive); in test [5], 72.9% (inactive); in test [6] (setting [9]), 62.9%; in test [6] (setting [10]) it was 72.9%. The Her2 level in test [2] was 71.5% (inactive). The differential viability (reversal) in test [6] (H69AR cells + 2 uM doxorubicin) is 9.98% (inactive). Further, the inhibition in test [7] was -4.27% (inactive); in test [8] it was 3.44% (inactive).

As to `CC(NCc1ccco1)C(=O)N1CCc2ccccc2C1` (stereo not given), the viability is 108% in test [1]; 108% (inactive) in test [3]; 109% (inactive) in test [4]; 92.9% (inactive) in test [5]; 87.4% in test [6] (setting [9]); 92.9% in test [6] (setting [10]). The Her2 level in test [2] was 108% (inactive). Also, in test [6] (H69AR cells + 2 uM doxorubicin), the differential viability (reversal) is 5.48% (inactive). The inhibition in test [7] was 1.92% (inactive); in test [8], -2.06% (inactive).

Turning to `Cc1cc2cc(CN(CC3CCCO3)C(=O)c3cnccn3)c(=O)[nH]c2cc1C` (stereo not given), the viability in test [1] was 75%; in test [3], 75% (inactive); in test [4] it was 89.9% (inactive); in test [5] it was 92.3% (inactive); in test [6] (setting [9]), 86.3%; in test [6] (setting [10]) it was 92.3%. In addition, the Her2 level in test [2] was 130% (inactive). Besides, the differential viability (reversal) in test [6] (H69AR cells + 2 uM doxorubicin) was 6.07% (inactive). For the same compound, the inhibition is -0.8% (inactive) in test [7] and -4.59% (inactive) in test [8].

Take `O=C(CSc1nc2ccccc2s1)N1CCN(C(=O)c2ccco2)CC1`: the viability is 86.5% in test [1]; 86.5% (inactive) in test [3]; 79.8% (inactive) in test [4]; 104% (inactive) in test [5]; 94.6% in test [6] (setting [9]); 104% in test [6] (setting [10]). For the same compound, in test [2], the Her2 level is 97% (inactive). Moreover, the differential viability (reversal) in test [6] (H69AR cells + 2 uM doxorubicin) was 9.76% (inactive). The values for the inhibition in test [7] and in test [8] were -3.82% (inactive) and -5.17% (inactive), respectively.

On to `O=C(Cn1ncc2ccccc21)N1CCN(c2cccc(C(F)(F)F)c2)CC1`, for which the viability in test [1] is 89.5%; in test [3] it was 89.5% (inactive); in test [4], 93.4% (inactive); in test [5], 87.1% (inactive); in test [6] (setting [9]), 94.1%; in test [6] (setting [10]), 87.1%. Besides, the Her2 level in test [2] was 94.5% (inactive). Besides, the differential viability (reversal) in test [6] (H69AR cells + 2 uM doxorubicin) is -6.95% (inactive). In addition, the figures for the inhibition in test [7] and in test [8] were -5.87% (inactive) and -1.97% (inactive), respectively.

As to `O=C(CN1C(=O)c2ccccc2C1=O)Nc1ccccc1C(=O)N1CCCC1`, the viability in test [1] was 83%; in test [3], 83% (inactive); in test [4] it was 96% (inactive); in test [5] it was 109% (inactive); in test [6] (setting [9]), 89%; in test [6] (setting [10]), 109%. For the same compound, the Her2 level in test [2] is 90.5% (inactive). The differential viability (reversal) in test [6] (H69AR cells + 2 uM doxorubicin) is 19.7% (inactive). In addition, the figures for the inhibition in test [7] and in test [8] were -3.78% (inactive) and 1.59% (inactive), respectively.

For the compound `O=S(=O)(c1cccc(-c2nnco2)c1)N1CCCC1`, the viability was 100% in test [1]; 100% (inactive) in test [3]; 114% (inactive) in test [4]; 95.4% (inactive) in test [5]; 92.8% in test [6] (setting [9]); 95.4% in test [6] (setting [10]). The Her2 level in test [2] is 116% (inactive). Also, in test [6] (H69AR cells + 2 uM doxorubicin), the differential viability (reversal) was 2.63% (inactive). Besides, the inhibition is -3.33% (inactive) in test [7] and -7.42% (inactive) in test [8].

For the compound `CCn1nnc(-c2ccccc2NC(=O)c2ccc(-n3cnnn3)cc2)n1`, the viability in test [1] is 95.5%; in test [3], 95.5% (inactive); in test [4], 67.7% (inactive); in test [5], 75.7% (inactive); in test [6] (setting [9]), 73.9%; in test [6] (setting [10]), 75.7%. Also, the Her2 level in test [2] is 87% (inactive). In addition, the differential viability (reversal) in test [6] (H69AR cells + 2 uM doxorubicin) is 1.74% (inactive). Also, the inhibition in test [7] is -0.79% (inactive); in test [8], 1.15% (inactive).

For `COCCOC(=O)C1=C(C)Nc2ncnn2C1c1ccc(F)cc1` (stereo not given), the viability in test [1] was 90%; in test [3], 90% (inactive); in test [4], 103% (inactive); in test [5] it was 85.8% (inactive); in test [6] (setting [9]), 82%; in test [6] (setting [10]), 85.8%. Besides, in test [2], the Her2 level was 87.5% (inactive). Besides, the differential viability (reversal) in test [6] (H69AR cells + 2 uM doxorubicin) was 3.85% (inactive). For the same compound, the inhibition in test [7] was -3.6% (inactive); in test [8], -1.48% (inactive).

In the case of `CCN(CCCNC(=O)C1CCN(S(=O)(=O)c2cccc3nonc23)CC1)Cc1ccccc1`, the viability is 89% in test [1]; 89% (inactive) in test [3]; 103% (inactive) in test [4]; 92.9% (inactive) in test [5]; 81.8% in test [6] (setting [9]); 92.9% in test [6] (setting [10]). In addition, in test [2], the Her2 level was 90% (inactive). The differential viability (reversal) in test [6] (H69AR cells + 2 uM doxorubicin) is 11.1% (inactive). Besides, the inhibition in test [7] is -5.39% (inactive); in test [8], 2.5% (inactive).

As to `CCSc1nnc2c(n1)OC=Nc1ccc(Br)cc1-2`, the viability in test [1] was 92.5%; in test [3], 92.5% (inactive); in test [4] it was 79.3% (inactive); in test [5], 99.7% (inactive); in test [6] (setting [9]) it was 86.7%; in test [6] (setting [10]), 99.7%. The Her2 level in test [2] was 86% (inactive). In addition, in test [6] (H69AR cells + 2 uM doxorubicin), the differential viability (reversal) was 12.9% (inactive). In addition, the results for the inhibition in test [7] and in test [8] were -0.66% (inactive) and -4.67% (inactive), respectively.

`CCCCC(=O)Nc1nn(CCC)c2nc3ccccc3cc12`: the viability in test [1] was 94%; in test [3], 94% (inactive); in test [4], 92.5% (inactive); in test [5], 96.1% (inactive); in test [6] (setting [9]) it was 102%; in test [6] (setting [10]), 96.1%. The Her2 level in test [2] was 92% (inactive). Besides, the differential viability (reversal) in test [6] (H69AR cells + 2 uM doxorubicin) was -5.81% (inactive). Further, the inhibition in test [7] was -1.97% (inactive); in test [8] it was 6.23% (inactive).

Turning to `CCCS(=O)(=O)NCCc1cc2cc(C)c(C)cc2[nH]c1=O`, the viability in test [1] is 106%; in test [3] it was 106% (inactive); in test [4] it was 101% (inactive); in test [5], 96.3% (inactive); in test [6] (setting [9]) it was 87.7%; in test [6] (setting [10]), 96.3%. The Her2 level in test [2] is 90% (inactive). Also, the differential viability (reversal) in test [6] (H69AR cells + 2 uM doxorubicin) is 8.55% (inactive). Besides, the inhibition in test [7] is -8.22% (inactive); in test [8], -0.63% (inactive).

For `Cc1cc(C)c2cc3c(ccn3C3OC[C@H](O)[C@H](O)[C@H]3O)cc2n1` (stereo not given in full), the viability was 95% in test [1]; 95% (inactive) in test [3]; 90.2% (inactive) in test [4]; 97.4% (inactive) in test [5]; 90.3% in test [6] (setting [9]); 97.4% in test [6] (setting [10]). Besides, the Her2 level in test [2] is 105% (inactive). In test [6] (H69AR cells + 2 uM doxorubicin), the differential viability (reversal) was 7.18% (inactive). Besides, the results for the inhibition in test [7] and in test [8] were -1.92% (inactive) and 1% (inactive), respectively.
